procasp3 activ = activators of human procaspase-3. recombinant procaspase-3 D3A, Ac-DEVD-pNA absorbance 405 nm. activation, % at 8.5 µM. hit rate 0.11% among 330,000;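 active means activation above the mean of all tested compounds plus 3 SD, cut at about 21% in these data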
Target sequence (P42574 whole entry D9A/D28A/D175A): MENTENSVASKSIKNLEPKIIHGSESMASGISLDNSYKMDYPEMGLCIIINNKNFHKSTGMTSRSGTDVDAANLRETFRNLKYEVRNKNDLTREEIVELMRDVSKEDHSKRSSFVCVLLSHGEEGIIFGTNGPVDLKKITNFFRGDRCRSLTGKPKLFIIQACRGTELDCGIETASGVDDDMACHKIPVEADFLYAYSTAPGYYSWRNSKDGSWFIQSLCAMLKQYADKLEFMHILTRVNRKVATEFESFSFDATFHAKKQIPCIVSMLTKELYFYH
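Assay system: Autoprocessing-dead procaspase-3 D3A mutant enzyme; also added: Ac-DEVD-pNA; doses: one concentration, 8.5 µM nominal, 0.8% DMSO; times: 1 h compound preincubation, 2 h substrate hydrolysis at 25 °C; technique: 405 nm absorbance of p-nitroaniline, reads at 0 and 120 min; measure: % activation between DMSO and enzyme-spiked controls; repeats: single replicate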
aDG glyco act = increases alpha dystroglycan glycosylation | Pro5-aDG cells, alpha-DG glycosylation AlphaScreen (IIH6); 0% Pro5, 100% B10-LARGE cell signal | activation, % at 10 µM | hit rate 0.22% among 360,000;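 active means activation of at least 8% versus controls, or a plate z-score of at least 8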;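 further: Pro5 are CHO cells carrying HIG-tagged alpha-DG that lacks glycosylation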
NR3A LBD binder = modulators (binders) of human NR3A ligand-binding domain; NR3A LBD differential scanning fluorimetry, Tm shift; 0% = protein alone, 100% = glycine-bound protein; Tm shift relative to glycine control, % at 25 µM; hit rate 2.5% among 340,000; AID 1259313;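 active means melting temperature shift of at least 10% of the positive control shift, at one fixed dose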
procasp7 counter = counter-screen for procaspase-3 activators: activators of human procaspase-7; P55210; recombinant procaspase-7, Ac-DEVD-pNA absorbance 405 nm; D23A/D198A/D206A triple mutant, cannot self-cleave; scale: DMSO 0, 5 µM enzyme 100; activation, % at 8.5 µM; hit rate 0.093% among 330,000;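 active means percent activation above the screen-wide mean plus 3 SD, cut at about 25% in these data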
Target sequence (P55210 whole entry D23A/D198A/D206A): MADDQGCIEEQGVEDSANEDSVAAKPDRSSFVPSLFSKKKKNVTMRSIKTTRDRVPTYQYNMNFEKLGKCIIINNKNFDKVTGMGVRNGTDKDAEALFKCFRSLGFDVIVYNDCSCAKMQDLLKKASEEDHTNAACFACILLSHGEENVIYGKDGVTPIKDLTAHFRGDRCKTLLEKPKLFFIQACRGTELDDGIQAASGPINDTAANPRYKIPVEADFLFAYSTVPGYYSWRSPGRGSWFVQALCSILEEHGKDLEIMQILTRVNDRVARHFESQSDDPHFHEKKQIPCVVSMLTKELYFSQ
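System: Uncleavable procaspase-7 mutant enzyme; Amount: 2 µM procaspase-7 mutant as dispensed; Schedule: 1 h compound preincubation, 2 h substrate cleavage, 25 °C; Measured by: 405 nm absorbance of p-nitroaniline; Evaluation: percent activation from buffer-corrected 0–120 min absorbance change; Control set: low DMSO alone, high DMSO plus 5 µM PC-7.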
MPTP inh = blocks calcium-induced mitochondrial swelling; isolated mouse mitochondria, Ca2+ swelling absorbance, 30 min; inhibition, % at 10 µM; hit rate 1.4% among 360,000;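 active means inhibition of 50% or more, scaled per plate between neutral and stimulator controls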
Of the large screens only hits and unclear results are named; the others gave an inactive call. This is a sample that favours compounds with a hit; in the whole collection about 3.7% have one here.

COc1cc(/C=C/C(=O)OCC(=O)c2c[nH]c3ccccc23)ccc1OC(F)F	NR3A LBD binder 29
COc1cc(NC(=O)c2cccc(Cl)c2)ccc1NC(=O)c1cccs1	NR3A LBD binder 30
COc1cccc(/C=N/Nc2ccc([N+](=O)[O-])cn2)c1O	NR3A LBD binder 29.2
CC/C(=N\Nc1ccnc2cc(Cl)ccc12)c1ccc(O)cc1	none
Cc1nnc(Cc2ccccc2)c2n[nH]c(C)c12	none (no result: procasp3 activ, NR3A LBD binder, procasp7 counter)
CCN(c1ccccc1)S(=O)(=O)c1ccc(C(=O)N(CCN(C)C)c2nc3c(F)cc(F)cc3s2)cc1	none (no result: aDG glyco act, NR3A LBD binder, MPTP inh)
Cc1cc(C)cc(NC(=O)CSc2nnnn2-c2cccnc2)c1	none
Clc1ccc(-c2nnc(-c3ccccc3)nc2-c2c[nH]c3ccccc23)cc1	none
COc1ccccc1NC(=O)c1ccc(NS(=O)(=O)c2cccc3cccnc23)cc1	NR3A LBD binder 17.5
COCCNC(=S)N(CCc1c(C)[nH]c2ccc(F)cc12)Cc1ccc(C)cc1	NR3A LBD binder 10.3 (no result: procasp3 activ, procasp7 counter)
C[C@H](NS(=O)(=O)c1ccc(Cl)cc1)C(=O)OCC(=O)Nc1cc(S(=O)(=O)N2CCOCC2)ccc1Cl	none (no result: procasp3 activ, procasp7 counter)
COc1ccc(NC(=O)c2[nH]c(C)c(C(C)=O)c2C)cc1S(=O)(=O)Nc1ccc(Br)cc1	NR3A LBD binder 11
C/C(=N\Nc1cccc([N+](=O)[O-])c1)c1cc2ccccc2o1	NR3A LBD binder 29
CCCN1C(=O)/C(=C/c2nc3ccccc3c(=O)[nH]2)c2ccccc21	NR3A LBD binder 25
O=C(Nc1nc(-c2ccccc2)c(-c2ccccc2)s1)c1ccc(S(=O)(=O)N2CCCC2)cc1	none
CC(=O)c1cccc(NC(=O)c2ccc(Br)o2)c1	none
O=C(c1cc(C2CCCCN2C(=O)CCCc2ccccc2)on1)N1CCOCC1 (configuration not stated)	none (no result: procasp3 activ, NR3A LBD binder, procasp7 counter)
O=C(NC1=NCCS1)c1sc2cc(Cl)cc(Cl)c2c1Cl	NR3A LBD binder 20.1
Cc1cc(C)nc(N/N=C/c2ccccc2OCc2ccccc2)n1	NR3A LBD binder 12
COc1ccc(N2CCN(C(=O)Nc3cccc(C(F)(F)F)c3)CC2)cc1	none
COc1cccc(/C=N/NC(=O)N/N=C/c2cccc(OC)c2O)c1O	NR3A LBD binder 34.7
COc1cc(NC(=O)c2cc3ccccc3cc2OC)ccc1NC(=O)c1cccs1	NR3A LBD binder 21
CCCCCCCCCCOC(=O)Cn1c(COc2ccccc2C)[n+](C)c2ccccc21	NR3A LBD binder 31.0
Cc1ccc(NC(=O)COC(=O)c2ccc(-n3nc(C)cc3C)cc2)c(F)c1	none
Nc1nc(N)nc(-c2ccc(Oc3ccccc3)cc2)n1	none
CCCN(C)C1CN(Cc2cn(CCCC(=O)OC)nn2)S(=O)(=O)C1 (configuration not stated)	none (no result: procasp3 activ, NR3A LBD binder, procasp7 counter)
COc1ccc(NC(=O)Nc2ccc(F)c(F)c2)c(OC)c1	NR3A LBD binder 22
COc1ccc(CN2C(=O)c3ccccc3C(/C=N/OCc3ccc(Cl)cc3)C2=O)cc1 (configuration not stated)	NR3A LBD binder 11
CCOc1ccc(C(=O)NCc2ccccc2)cc1Br	NR3A LBD binder 12
CCCCCn1ccc(=N)cc1	NR3A LBD binder 11
CCN(CC)S(=O)(=O)c1ccc(N/N=C/c2cccnc2)nc1	none
O=C(N/N=C/c1ccc(C(F)(F)F)cc1)c1ccc(O)cc1	NR3A LBD binder 12
COc1cc(C(=O)Nc2ccc(S(=O)(=O)NC(C)(C)C)cc2)cc(OC)c1OC	none
Cc1cc(C)c(S(C)(=O)=O)c(S(=O)(=O)c2ccc(Cl)cc2)n1	none
CCOC(=O)c1cc2cc(OC)ccc2[nH]1	NR3A LBD binder 11
COc1ccc(C(=O)Nc2ccc(S(=O)(=O)NC(C)(C)C)cc2)cc1[N+](=O)[O-]	NR3A LBD binder 28.2
CCOc1ccc(-c2c(C(=O)N/N=C/c3cccc(Br)c3)nnn2-c2nonc2N)cc1	NR3A LBD binder 17
CCOc1ccc(/C=N/NC(=O)c2ccc(CSc3nc4ccccc4[nH]3)cc2)cc1	NR3A LBD binder 10.7
CN1CCC(=NNC(=O)CSc2ccc(Cl)cc2)CC1	NR3A LBD binder 21.0
CCOCCOC(=O)c1[nH]c2c(c1C)C(=O)CC(c1ccccc1)C2 (configuration not stated)	aDG glyco act 2.2 (no result: NR3A LBD binder)
COc1ccc(S(=O)(=O)c2nnn(-c3cccc(Cl)c3)c2N)cc1	NR3A LBD binder 19
Cc1cc(NC(=O)CSc2nnc(C3CC3)n2N)c([N+](=O)[O-])cc1C	none
O=C(Nc1nc(-c2ccccc2)c(C(=O)c2ccccc2)s1)c1ccc(S(=O)(=O)N2CCCC2)cc1	NR3A LBD binder 14.4
N#CCC(=O)Nc1ccc(C(=O)NCCc2c[nH]c3ccccc23)cc1	NR3A LBD binder 18
COc1ccc(NC(=O)COc2cccc(-n3cnnn3)c2)cc1	NR3A LBD binder 15
C=CCn1c(=S)[nH]c2cc(C(=O)NCCc3ccc(S(N)(=O)=O)cc3)ccc2c1=O	none
O=S(=O)(NCC(c1ccc2c(c1)OCO2)N1CCN(c2ccccc2)CC1)c1ccccc1 (configuration not stated)	none
O=[N+]([O-])c1ccc2nc(-c3ccccc3[N+](=O)[O-])[nH]c2c1	none
COc1ccc(C(c2c(C)[nH]n(C(N)=S)c2=O)C(C#N)C#N)cc1 (configuration not stated)	none
O=C(COc1ccccc1)N/N=C/c1ccc([N+](=O)[O-])o1	none
CC(O)(c1cccnc1)c1nc(-c2cccc(C#N)c2)cs1 (configuration not stated)	none (no result: procasp3 activ, NR3A LBD binder, procasp7 counter)
O=C(O)c1ccccc1N=Nc1c(O)[nH]c2ccc([N+](=O)[O-])cc12	NR3A LBD binder 27
O=C(O)C(Cc1ccccc1)N1C(=O)/C(=C/c2ccccc2)SC1=S (configuration not stated)	NR3A LBD binder 12
CC(C)C[C@H]1CNC(=S)N1C[C@H]1CCCN1C[C@H](Cc1ccc(O)cc1)N1C[C@H](Cc2ccccc2)N(CCc2ccccc2)C1=S	none (no result: procasp3 activ, NR3A LBD binder, procasp7 counter)
Cn1c(=N)n(CC(O)c2ccco2)c2ccccc21 (configuration not stated)	none
COc1ccc(OC)c(NC(=O)c2ccccc2SC)c1	none
Cc1cccc(CS(=O)(=O)c2ncc(CO)n2C)c1	none
CC(=O)N(C1=C(N)C(=O)c2ccccc2C1=O)c1ccccc1	aDG glyco act 4.1
COc1ccc(/C=N/NC(=O)c2ccc(NC(=O)c3ccccc3Br)cc2)cc1	NR3A LBD binder 27
C=CCN(c1ccccc1OC)S(=O)(=O)c1cccc(C(=O)OCC(=O)N2CCOCC2)c1	none
Cn1cccc1-c1cc(C(=O)N/N=C/c2cc(Br)ccc2O)[nH]n1	NR3A LBD binder 27
O=C(COC(=O)C1CCN(c2ccc(C(F)(F)F)cn2)CC1)Nc1ccc(F)cc1[N+](=O)[O-]	none
CCCCS(=O)(=O)CC(COc1ccccc1)OC(=O)c1ccccc1 (configuration not stated)	NR3A LBD binder 13.6
O=C(Nc1ccon1)c1cc2c(s1)CCCC2	none
CC1(C)Cc2c(sc(NC(=O)c3ccccc3)c2C(=O)O)CO1	NR3A LBD binder 10
Cc1nonc1NC(=O)CSc1nnc(-c2ccoc2C)n1C	NR3A LBD binder 20
CCCCCCc1cc2cc(-c3nnc(-c4cc(OC)c(OC)c(OC)c4)o3)c(=O)oc2cc1O	none (no result: aDG glyco act, MPTP inh)

Screening data (PubChem BioAssay)
